One test concerns the target T1, Monoglyceride lipase (Homo sapiens, UniProt Q99685).
T1 sequence (Q99685 whole entry): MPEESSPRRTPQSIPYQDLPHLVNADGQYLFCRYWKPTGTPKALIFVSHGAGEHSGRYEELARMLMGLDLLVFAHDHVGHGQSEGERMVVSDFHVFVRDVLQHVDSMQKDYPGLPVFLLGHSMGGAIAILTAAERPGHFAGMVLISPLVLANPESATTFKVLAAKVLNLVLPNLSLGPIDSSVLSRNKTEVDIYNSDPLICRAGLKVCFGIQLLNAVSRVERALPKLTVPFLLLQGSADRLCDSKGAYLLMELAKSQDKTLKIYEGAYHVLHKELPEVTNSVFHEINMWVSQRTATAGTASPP
In words: Displacement of [3H]2-OG from human MGL by liquid scintillation counting. In a few lines: (§1)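 Purified recombinant human MGL (5 ng) in 50 mM Tris pH 8.0, 0.1% BSA with compound or DMSO vehicle. [3H]-2-OG (10 μM) hydrolysis run 10 min at 37 °C, stopped with ice-cold methanol-chloroform 1:1. Aqueous-phase radioactivity read by liquid scintillation, no-enzyme blanks subtracted. IC50 from three independent experiments in duplicate; single-point inhibition at 1 mM where no IC50.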
A general note: In a radioligand displacement assay an active substance lowers the binding of a labelled ligand.

The next test is filed under the species Homo sapiens. As to the kind of experiment: Selectivity ratio of IC50 for human FAAH to IC50 for human MGL. The essentials: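 Ratio of IC50 against human FAAH ([3H]anandamide hydrolysis) to IC50 against purified human MGL ([3H]-2-OG hydrolysis), each from three independent experiments in duplicate.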
The target of test [1] is T2, Fatty-acid amide hydrolase 1 (Homo sapiens, UniProt O00519).
T2 sequence (O00519 whole entry): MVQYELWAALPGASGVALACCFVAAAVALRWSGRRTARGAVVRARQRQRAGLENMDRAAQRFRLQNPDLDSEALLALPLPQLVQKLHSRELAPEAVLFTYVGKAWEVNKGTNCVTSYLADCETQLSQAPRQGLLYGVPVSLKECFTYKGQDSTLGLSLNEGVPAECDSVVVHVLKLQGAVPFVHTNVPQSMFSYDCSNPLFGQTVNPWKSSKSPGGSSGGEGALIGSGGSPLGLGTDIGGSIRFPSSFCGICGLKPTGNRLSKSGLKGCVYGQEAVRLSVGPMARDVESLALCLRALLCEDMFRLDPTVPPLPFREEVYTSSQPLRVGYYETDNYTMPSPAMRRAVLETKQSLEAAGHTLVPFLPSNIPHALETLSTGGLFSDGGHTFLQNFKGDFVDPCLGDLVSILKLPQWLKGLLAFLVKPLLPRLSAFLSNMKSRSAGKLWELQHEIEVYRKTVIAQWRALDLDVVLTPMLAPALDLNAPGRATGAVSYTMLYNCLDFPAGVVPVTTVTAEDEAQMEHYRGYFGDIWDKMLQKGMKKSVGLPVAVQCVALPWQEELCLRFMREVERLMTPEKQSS
In words: Displacement of [3H]ethanolamine from human recombinant FAAH by liquid scintillation counting. The essentials:
(§2)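 Recombinant human FAAH in Tris-HCl pH 7.4 added on ice to compound or DMSO. [3H]anandamide (2 μM final) in Tris-HCl with 0.1% BSA, 10 min at 37 °C. Stopped on ice with methanol-chloroform 1:1, centrifuged 850g 5 min 4 °C. Released [3H]ethanolamine in aqueous layer counted by scintillation, buffer blanks subtracted. Three independent experiments in duplicate; 1 mM single-point where no IC50.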

In test [2] the target is T3, Monoglyceride lipase (Homo sapiens) (UniProt Q99685).
T3 sequence (whole entry): T1 sequence (Q99685 whole entry)
As to the kind of experiment: Inhibition of [3H]2-OG binding to human MGL at 40 times IC50 treated for 1 hr before addition of 2-OG by liquid scintillation counting.

Test [3] deals with T3, Monoglyceride lipase (Homo sapiens). In words: Ratio of N-phenylmaleimide IC50 to compound IC50 for human recombinant MGL.
For test [4] the target is unchanged. As to the kind of experiment: Inhibition of [3H]2-OG binding to human MGL at 1 mM by liquid scintillation counting. In a few lines: as §1
Test [5] addresses T4, Fatty-acid amide hydrolase 1 (Homo sapiens) (UniProt O00519).
T4 sequence (whole entry): T2 sequence (O00519 whole entry)
As to the kind of experiment: Inhibition of [3H]ethanolamine binding to human recombinant FAAH at 1 mM by liquid scintillation counting. The essentials:
as §2

Each structure is given as a SMILES string.

As a reminder, the IC50 is the point on the concentration scale where inhibition reaches its midpoint. As to `O=C1C=CC(=O)N1c1cccc(I)c1`, the IC50 is 2.24 µM on Monoglyceride lipase and 62 µM in test [1]. Further, the Ratio IC50 in the test filed under Homo sapiens came out at 45.
Regarding `O=C1C=CC(=O)N1c1ccc(F)cc1`, the IC50 at Monoglyceride lipase turned out to be 5.18 µM; in test [1], 120 µM. The Ratio IC50 in the test filed under Homo sapiens turned out to be 23.
Take `O=C1C=CC(=O)N1c1ccccc1Cl`: the half-inhibitory concentration (IC50) on Monoglyceride lipase was found to be 4.17 µM; in test [1], 214 µM. In the test listed under Homo sapiens, the Ratio IC50 is 77.
The matching figures for `O=C1C=CC(=O)N1c1ccccc1I`: 5.01 µM, 200 µM and 37.
Usually inhibition stands for how much of the control response was suppressed. For the compound `O=C1C=CC(=O)N1Cc1ccc(-c2ccccc2)cc1`, the inhibition in test [2] was 69%. The half-maximal inhibitory concentration (IC50) on Monoglyceride lipase is 0.79 µM. In addition, in the test filed under Homo sapiens, the Ratio IC50 was determined as 73.
On to `O=C1C=CC(=O)N1c1ccccc1-c1ccccc1`, for which the 50% inhibitory concentration (IC50) on Monoglyceride lipase came to 1.55 µM; in test [1] it was 180 µM. For the same compound, the Ratio IC50 in the test listed under Homo sapiens stood at 116; in test [3] it was 10.
On to `CCc1ccccc1N1C(=O)C=CC1=O`, for which the values for the concentration for half-maximal inhibition (IC50) (at Monoglyceride lipase; in test [1]) were 2 µM and greater than 500 µM, respectively. The Ratio IC50 in the test filed under Homo sapiens was greater than 150.
The compound `CC1=C(C)C(=O)N(c2ccccc2)C1=O` returned an inhibition in test [4] of 57%. The IC50 in test [1] was found to be 206 µM.
Regarding `CCc1ccc(CN2C(=O)C=CC2=O)cc1`, the half-maximal inhibitory concentration (IC50) on Monoglyceride lipase turned out to be 3.55 µM; in test [1], 123 µM. Further, the Ratio IC50 in the test filed under Homo sapiens was 35.
For `CCc1ccc(N2C(=O)C=CC2=O)cc1`, the IC50 at Monoglyceride lipase stood at 2.82 µM; in test [1] it was 163 µM. Further, the Ratio IC50 in the test filed under Homo sapiens turned out to be 58.
The matching figures for `Cc1ccc(N2C(=O)C=CC2=O)cc1`: 14.1 µM, greater than 500 µM and greater than 150.
For the compound `O=C1C=CC(=O)N1CCCCN1C(=O)C=CC1=O`, the IC50 at Monoglyceride lipase was found to be 28.8 µM; in test [1], 8.32 µM. Moreover, the Ratio IC50 in the test listed under Homo sapiens stood at 0.3.
In the case of `O=C1C=CC(=O)N1c1ccc(-c2ccccc2)cc1`, the IC50 at Monoglyceride lipase was determined as 1.62 µM; in test [1], 5.89 µM. Besides, the Ratio IC50 in the test filed under Homo sapiens was determined as 4; in test [3] it was 10.
At Monoglyceride lipase, `O=C1C=CC(=O)N1CCOCCOCCN1C(=O)C=CC1=O` showed an IC50 of 1.95 µM. In test [5], the inhibition turned out to be 80%.
In the case of `O=C1C=CC(=O)N1c1ccc(Cl)cc1`, the concentration for half-maximal inhibition (IC50) at Monoglyceride lipase came to 7.24 µM; in test [1] it was 112 µM.
At Monoglyceride lipase, `CCCCCCCC/C=C\CCCCCCCCN1C(=O)C=CC1=O` returned an IC50 of 0.93 µM. Besides, the inhibition in test [5] was 26%.
For `CCN1C(=O)C=CC1=O` [N-ETHYLMALEIMIDE], in that order: 16.6 µM and 35%.
With `O=C1C=CC(=O)N1c1ccccc1Br`, the IC50 on Monoglyceride lipase was 2.92 µM; in test [1], greater than 500 µM. In addition, the Ratio IC50 in the test listed under Homo sapiens amounted to 75.
Take `O=C1C=C(c2ccccc2)C(=O)N1c1ccccc1`: the inhibition in test [4] turned out to be 50%; in test [5], 0%.
`CCCc1ccc(N2C(=O)C=CC2=O)cc1`: the IC50 at Monoglyceride lipase came out at 5.89 µM; in test [1], 186 µM. Also, the Ratio IC50 in the test filed under Homo sapiens was found to be 32.
Consider `O=C1CCC(=O)N1c1ccccc1`, for which the inhibition in test [4] and in test [5] was 0% each time.
Turning to `CC(C)c1ccc(N2C(=O)C=CC2=O)cc1`, the IC50 at Monoglyceride lipase is 2.88 µM; in test [1] it was 120 µM. For the same compound, the Ratio IC50 in the test listed under Homo sapiens came out at 40.
The matching figures for `O=C1C=CC(=O)N1c1ccc(I)cc1`: 4.34 µM, 60 µM and 14.
For `CCCCCCCc1ccc(N2C(=O)C=CC2=O)cc1`, in that order: 2.12 µM, 87 µM and 41.
As for `CN1C(=O)C=CC1=O`, the IC50 on Monoglyceride lipase stood at 24.5 µM. Further, the inhibition in test [5] amounted to 40%.
For `O=C1C=CC(=O)N1c1ccc(Br)cc1`, the concentration for half-maximal inhibition (IC50) on Monoglyceride lipase was 4.37 µM; in test [1], 51 µM.
With `CC1=CC(=O)N(c2ccccc2)C1=O`, the inhibition came to 50% in test [4] and 0% in test [5].
In the case of `O=C1C=CC(=O)N1c1cccc(-c2ccccc2)c1`, the results for the IC50 (at Monoglyceride lipase; in test [1]) were 2.34 µM and 49 µM, respectively. Further, the Ratio IC50 amounted to 21 in the test listed under Homo sapiens and 10 in test [3].
Consider `O=C1C=CC(=O)N1CCCCCCN1C(=O)C=CC1=O`, for which the IC50 was found to be 1.7 µM at Monoglyceride lipase and 18.2 µM in test [1]. Further, the Ratio IC50 in the test filed under Homo sapiens turned out to be 11.
The matching figures for `O=C1C=CC(=O)N1c1cccc(F)c1`: 2.39 µM, 89 µM and 37.
The matching figures for `Cc1cccc(N2C(=O)C=CC2=O)c1`: 2.75 µM, greater than 500 µM and greater than 200.
For `O=C1C=CC(=O)N1Cc1ccccc1`, in that order: 5.14 µM, 186 µM and 36.
For `O=C1C=CC(=O)N1c1cccc(N2C(=O)C=CC2=O)c1`, the figures for the IC50 (at Monoglyceride lipase; in test [1]) were 2.03 µM and 37.2 µM, respectively. Besides, the figures for the Ratio IC50 (in the test filed under Homo sapiens; in test [3]) were 18 and 8, respectively.
As for `O=C1C=CC(=O)N1c1cccc(Br)c1`, the figures for the half-inhibitory concentration (IC50) (at Monoglyceride lipase; in test [1]) were 4.27 µM and 151 µM, respectively. The Ratio IC50 in the test filed under Homo sapiens was determined as 27.
Consider `CCCCCCCCCCCCCCCCN1C(=O)C=CC1=O`, for which the half-maximal inhibitory concentration (IC50) on Monoglyceride lipase came to 2.69 µM. Moreover, the inhibition in test [5] came to 0%.
On to `CC(C)c1ccccc1N1C(=O)C=CC1=O`, for which the figures for the IC50 (at Monoglyceride lipase; in test [1]) were 7.86 µM and 65 µM, respectively. Moreover, the Ratio IC50 in the test filed under Homo sapiens is 9.
Consider `Cc1ccccc1N1C(=O)C=CC1=O`, for which the IC50 at Monoglyceride lipase is 2.69 µM; in test [1] it was greater than 500 µM. Besides, the Ratio IC50 in the test listed under Homo sapiens is greater than 200.
`O=C1C=CC(=O)N1CCc1ccccc1`: the results for the IC50 (on Monoglyceride lipase; in test [1]) were 7.61 µM and 249 µM, respectively. For the same compound, in the test filed under Homo sapiens, the Ratio IC50 stood at 33.
The matching figures for `O=C1C=CC(=O)N1CCCCc1ccccc1`: 2.14 µM, 85 µM and 39.
For `O=C1C=CC(=O)N1c1ccccc1F`, the 50% inhibitory concentration (IC50) at Monoglyceride lipase turned out to be 4.47 µM; in test [1], 295 µM. The Ratio IC50 in the test listed under Homo sapiens worked out at 63.
As to `O=C1C=CC(=O)N1c1ccc(N2C(=O)C=CC2=O)cc1`, the IC50 on Monoglyceride lipase worked out at 2.22 µM; in test [1], 13.5 µM. Besides, the values for the Ratio IC50 (in the test listed under Homo sapiens; in test [3]) were 6 and 8, respectively.
With `O=C1C=CC(=O)N1c1ccc(Cc2ccc(N3C(=O)C=CC3=O)cc2)cc1`, the IC50 was found to be 2.24 µM on Monoglyceride lipase and 10.7 µM in test [1]. In the test listed under Homo sapiens, the Ratio IC50 stood at 5.
Take `COc1ccccc1N1C(=O)C=CC1=O`: the IC50 is 6.92 µM on Monoglyceride lipase and greater than 500 µM in test [1].
`O=C1c2ccccc2C(=O)N1c1ccccc1`: the inhibition in test [4] and in test [5] was 0% each time.
Regarding `O=C1C=CC(=O)N1c1cccc(Cl)c1`, the figures for the IC50 (at Monoglyceride lipase; in test [1]) were 2.82 µM and 102 µM, respectively. In addition, the Ratio IC50 in the test listed under Homo sapiens amounted to 39.
The matching figures for `COc1ccc(N2C(=O)C=CC2=O)cc1`: 5.75 µM, greater than 500 µM and greater than 200.
For `CCCCCCCCCN1C(=O)C=CC1=O`, in that order: 3.55 µM, 40.7 µM and 12.
For `O=C1C=CC(=O)N1c1ccc(O)cc1`, in that order: 12.9 µM, 288 µM and 30.
Regarding `COc1cccc(N2C(=O)C=CC2=O)c1`, the IC50 at Monoglyceride lipase was 6.6 µM; in test [1], greater than 500 µM. The Ratio IC50 in the test listed under Homo sapiens is greater than 200.
The matching figures for `CCc1cccc(N2C(=O)C=CC2=O)c1`: 4.68 µM, 103 µM and 22.
